Measurements from ChEMBL document CHEMBL4699485, “Discovery and Development of SPR519 as a Potent, Selective, and Orally Bioavailable Inhibitor of PI3Kα and mTOR Kinases for the Treatment of Solid Tumors” (J Med Chem, 2020).

Assays:
Cytochrome P450 3A4 = Cytochrome P450 3A4 (Homo sapiens, UniProt P08684); assay: Inhibition of CYP3A4 in human liver microsomes using isoform-specific probe substrates preincubated for 5 mins followed by NADPH addition by LC-MS/MS analysis; format: ADME
How it was run: (§1)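 Human liver microsomes premixed with buffer and a CYP-specific FDA-recommended probe substrate, then spiked with inhibitor, in duplicate. After 5 min preincubation at 37 °C, reaction started with NADPH and run at 37 °C for a set time, then quenched. Metabolite formation quantified by HPLC/LC-MS/MS to derive the concentration giving 50% inhibition.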

[1] = AUC in Swiss mouse at 3 mg/kg, po via gavage by LC-MS/MS analysis; format: ADME, organism-based; set-up: dose 3 mg/kg; details: in vivo
How it was run: (§2)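 Female Swiss mice (n=3/group), fasted overnight, given single oral gavage dose in 0.5% CMC/0.5% Tween 80 (10 mL/kg) at 1, 3 or 10 mg/kg. Serial blood sampling at 0.16–8 h into heparinized tubes. Plasma extracted with acetonitrile containing verapamil internal standard and quantified by LC-MS/MS. Cmax, Tmax, AUC and t1/2 derived from the concentration–time profile.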

[2] = Toxicity in Swiss mouse assessed as change in body coat at 10 mg/kg, po administered twice daily via gavage for 5 days and measuring daily during compound dosing; format: organism-based; details: in vivo, 120 h, time 5 day
How it was run: (§3)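 Female Swiss mice (3 treated, 2 vehicle controls) received oral gavage twice daily for 5 days, with compound formulated in 0.5% CMC and Tween 80. Body weight, body temperature, body coat, feed intake, eyes, feces and general activity were observed daily.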

[3] = Elimination half life in Swiss mouse at 1 mg/kg, po via gavage by LC-MS/MS analysis; format: ADME, organism-based; details: in vivo, read-out: beta t1/2 (converted); how it was run: as §2
[4] = target: Phosphatidylinositol 4,5-bisphosphate 3-kinase catalytic subunit alpha isoform (Homo sapiens) (UniProt P42336); assay: Inhibition of human PI3kalpha at 1 uM using fluorescently labeled peptide substrate measured after 3 hrs by microfluidic mobility shift assay relative to control
Phosphatidylinositol 4,5-bisphosphate 3-kinase catalytic subunit alpha isoform (Homo sapiens), sequence (P42336 whole entry, canonical isoform): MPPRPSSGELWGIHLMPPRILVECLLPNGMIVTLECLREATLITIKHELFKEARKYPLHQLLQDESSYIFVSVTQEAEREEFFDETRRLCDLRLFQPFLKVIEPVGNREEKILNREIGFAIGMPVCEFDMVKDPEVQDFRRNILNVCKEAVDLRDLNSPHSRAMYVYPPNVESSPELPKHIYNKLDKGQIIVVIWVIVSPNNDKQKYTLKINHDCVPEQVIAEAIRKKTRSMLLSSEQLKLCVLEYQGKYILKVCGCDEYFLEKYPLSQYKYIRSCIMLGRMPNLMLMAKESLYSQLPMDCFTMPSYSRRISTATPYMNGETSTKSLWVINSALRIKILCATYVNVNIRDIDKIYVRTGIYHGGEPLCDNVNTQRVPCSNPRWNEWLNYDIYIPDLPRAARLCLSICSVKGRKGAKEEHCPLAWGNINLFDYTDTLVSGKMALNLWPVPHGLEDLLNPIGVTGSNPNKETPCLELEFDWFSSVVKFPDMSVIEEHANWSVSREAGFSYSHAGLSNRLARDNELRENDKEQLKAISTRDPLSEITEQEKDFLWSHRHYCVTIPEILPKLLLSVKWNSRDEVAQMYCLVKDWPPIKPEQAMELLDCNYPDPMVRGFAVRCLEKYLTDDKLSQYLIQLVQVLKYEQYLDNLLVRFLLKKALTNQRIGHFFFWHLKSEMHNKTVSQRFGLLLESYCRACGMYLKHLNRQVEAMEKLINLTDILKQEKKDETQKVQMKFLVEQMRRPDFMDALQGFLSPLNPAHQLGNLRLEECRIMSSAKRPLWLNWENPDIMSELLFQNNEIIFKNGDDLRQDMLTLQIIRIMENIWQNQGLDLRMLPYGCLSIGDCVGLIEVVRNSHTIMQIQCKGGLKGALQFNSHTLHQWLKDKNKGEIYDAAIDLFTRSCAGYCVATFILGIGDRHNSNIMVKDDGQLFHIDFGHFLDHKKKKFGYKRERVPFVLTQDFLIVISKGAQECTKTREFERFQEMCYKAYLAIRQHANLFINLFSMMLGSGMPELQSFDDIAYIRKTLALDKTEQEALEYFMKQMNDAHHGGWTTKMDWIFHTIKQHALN
How it was run: (§4)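 Single-concentration screen at 1 µM in duplicate, 1% final DMSO. Kinase (typically 1 nM), fluorescently labeled peptide substrate (typically 1 µM), ATP at Km and Mg²⁺ incubated about 3 h at 25 °C, then EDTA-quenched. Substrate and phosphorylated product separated by microfluidic electrophoresis and quantified by fluorescence.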

[5] = target: Glycogen synthase kinase-3 beta (Homo sapiens) (UniProt P49841); assay: Inhibition of human GSK3B at 1 uM using fluorescently labeled peptide substrate measured after 3 hrs by microfluidic mobility shift assay relative to control; how it was run: as §4
[6] = target: Phosphatidylinositol 4,5-bisphosphate 3-kinase catalytic subunit beta isoform (Homo sapiens) (UniProt P42338); assay: Inhibition of human PI3kbeta at 1 uM using fluorescently labeled peptide substrate measured after 3 hrs by microfluidic mobility shift assay relative to control; how it was run: as §4
Phosphatidylinositol 4,5-bisphosphate 3-kinase catalytic subunit beta isoform (Homo sapiens), sequence (P42338 whole entry, looked up, canonical isoform): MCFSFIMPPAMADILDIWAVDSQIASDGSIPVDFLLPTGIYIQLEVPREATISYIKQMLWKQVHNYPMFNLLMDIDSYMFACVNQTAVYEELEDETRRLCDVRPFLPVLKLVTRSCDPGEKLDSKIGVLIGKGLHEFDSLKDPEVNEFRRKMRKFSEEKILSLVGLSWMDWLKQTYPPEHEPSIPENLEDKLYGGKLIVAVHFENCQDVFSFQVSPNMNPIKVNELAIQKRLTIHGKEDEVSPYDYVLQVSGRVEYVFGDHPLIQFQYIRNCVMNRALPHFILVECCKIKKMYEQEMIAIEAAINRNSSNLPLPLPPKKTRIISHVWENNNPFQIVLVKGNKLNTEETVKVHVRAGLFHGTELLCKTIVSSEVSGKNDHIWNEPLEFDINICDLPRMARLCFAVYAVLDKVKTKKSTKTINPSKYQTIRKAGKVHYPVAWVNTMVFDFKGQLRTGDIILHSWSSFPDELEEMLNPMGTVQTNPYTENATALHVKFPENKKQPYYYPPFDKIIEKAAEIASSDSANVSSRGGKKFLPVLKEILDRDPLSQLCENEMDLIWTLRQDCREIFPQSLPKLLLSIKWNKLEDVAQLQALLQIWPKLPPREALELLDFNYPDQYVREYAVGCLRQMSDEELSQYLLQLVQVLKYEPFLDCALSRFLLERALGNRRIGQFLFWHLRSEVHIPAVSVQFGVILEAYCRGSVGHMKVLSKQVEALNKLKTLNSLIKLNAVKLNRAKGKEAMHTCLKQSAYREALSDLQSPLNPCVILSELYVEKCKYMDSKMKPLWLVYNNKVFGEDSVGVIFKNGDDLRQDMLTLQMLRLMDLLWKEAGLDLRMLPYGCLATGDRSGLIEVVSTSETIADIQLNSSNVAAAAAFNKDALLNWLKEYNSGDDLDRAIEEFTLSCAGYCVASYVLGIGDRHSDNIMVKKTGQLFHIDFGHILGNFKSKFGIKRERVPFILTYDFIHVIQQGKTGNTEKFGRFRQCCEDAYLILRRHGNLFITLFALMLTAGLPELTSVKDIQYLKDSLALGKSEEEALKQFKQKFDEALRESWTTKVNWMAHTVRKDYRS

[7] = Tmax in Swiss mouse at 10 mg/kg, po via gavage by LC-MS/MS analysis; format: ADME, organism-based; details: in vivo
How it was run: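 Female Swiss mice (n=3/group) were fasted overnight, then gavaged with compound in 0.5% CMC/0.5% Tween 80 at 10 mL/kg. Serial blood samples at 0.16, 0.5, 1, 2, 4, 6 and 8 h were taken into heparinized tubes and spun to plasma. Plasma was extracted with acetonitrile containing verapamil (400 ng/mL) and quantified by LC-MS/MS against plasma calibration curves. Tmax was derived from the concentration–time profile.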

[8] = target: Voltage-gated inwardly rectifying potassium channel KCNH2 (Homo sapiens, UniProt Q12809); assay: Inhibition of human ERG channel trafficking expressed in mammalian expression system at 1 to 30 uM by HERG-Lite assay; details: dose 1-30 µM
Voltage-gated inwardly rectifying potassium channel KCNH2, sequence (Q12809 whole entry): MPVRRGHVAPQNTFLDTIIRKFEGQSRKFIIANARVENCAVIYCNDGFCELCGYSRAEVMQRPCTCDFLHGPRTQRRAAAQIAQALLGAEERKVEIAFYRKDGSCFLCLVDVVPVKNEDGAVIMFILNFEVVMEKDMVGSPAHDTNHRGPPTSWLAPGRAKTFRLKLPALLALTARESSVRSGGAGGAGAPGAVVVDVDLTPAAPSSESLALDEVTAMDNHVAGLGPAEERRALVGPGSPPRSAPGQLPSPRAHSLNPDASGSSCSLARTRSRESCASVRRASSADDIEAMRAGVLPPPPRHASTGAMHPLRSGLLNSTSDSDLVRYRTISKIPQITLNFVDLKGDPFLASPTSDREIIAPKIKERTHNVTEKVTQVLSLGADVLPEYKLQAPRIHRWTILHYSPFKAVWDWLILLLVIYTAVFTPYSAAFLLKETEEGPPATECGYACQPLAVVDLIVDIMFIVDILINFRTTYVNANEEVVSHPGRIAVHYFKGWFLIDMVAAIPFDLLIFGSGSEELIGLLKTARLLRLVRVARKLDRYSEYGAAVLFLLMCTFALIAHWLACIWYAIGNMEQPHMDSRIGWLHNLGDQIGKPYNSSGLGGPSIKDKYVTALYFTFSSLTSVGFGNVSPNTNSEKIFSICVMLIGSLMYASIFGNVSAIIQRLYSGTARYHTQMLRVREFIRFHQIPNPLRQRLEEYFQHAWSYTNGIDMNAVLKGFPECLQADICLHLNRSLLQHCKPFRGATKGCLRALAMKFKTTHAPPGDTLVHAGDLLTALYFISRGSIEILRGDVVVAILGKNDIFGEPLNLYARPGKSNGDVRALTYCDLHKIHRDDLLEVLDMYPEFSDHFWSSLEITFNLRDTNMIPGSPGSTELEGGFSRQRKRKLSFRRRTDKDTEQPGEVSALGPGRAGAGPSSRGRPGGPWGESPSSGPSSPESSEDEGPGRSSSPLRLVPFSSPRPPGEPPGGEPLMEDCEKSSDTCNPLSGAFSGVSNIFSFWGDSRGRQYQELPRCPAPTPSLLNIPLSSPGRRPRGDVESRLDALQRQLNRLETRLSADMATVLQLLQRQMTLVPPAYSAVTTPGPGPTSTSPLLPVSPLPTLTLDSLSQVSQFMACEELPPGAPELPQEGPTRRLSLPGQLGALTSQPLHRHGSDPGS
How it was run: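 HERG-lite assay scoring both channel blocking and trafficking inhibition, with test compound at 1, 10 and 30 µM. Geldanamycin (1 µM) served as the trafficking-inhibition reference and astemizole as the standard hERG binder.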

[9] = target: Receptor-type tyrosine-protein kinase FLT3 (Homo sapiens) (UniProt P36888); assay: Inhibition of human FLT3 at 1 uM using fluorescently labeled peptide substrate measured after 3 hrs by microfluidic mobility shift assay relative to control; how it was run: as §4
Cytochrome P450 2C19 = Cytochrome P450 2C19 (Homo sapiens, UniProt P33261); assay: Inhibition of CYP2C19 in human liver microsomes using isoform-specific probe substrates preincubated for 5 mins followed by NADPH addition by LC-MS/MS analysis; format: ADME; how it was run: as §1
Cytochrome P450 2C19, sequence (P33261 whole entry, canonical isoform): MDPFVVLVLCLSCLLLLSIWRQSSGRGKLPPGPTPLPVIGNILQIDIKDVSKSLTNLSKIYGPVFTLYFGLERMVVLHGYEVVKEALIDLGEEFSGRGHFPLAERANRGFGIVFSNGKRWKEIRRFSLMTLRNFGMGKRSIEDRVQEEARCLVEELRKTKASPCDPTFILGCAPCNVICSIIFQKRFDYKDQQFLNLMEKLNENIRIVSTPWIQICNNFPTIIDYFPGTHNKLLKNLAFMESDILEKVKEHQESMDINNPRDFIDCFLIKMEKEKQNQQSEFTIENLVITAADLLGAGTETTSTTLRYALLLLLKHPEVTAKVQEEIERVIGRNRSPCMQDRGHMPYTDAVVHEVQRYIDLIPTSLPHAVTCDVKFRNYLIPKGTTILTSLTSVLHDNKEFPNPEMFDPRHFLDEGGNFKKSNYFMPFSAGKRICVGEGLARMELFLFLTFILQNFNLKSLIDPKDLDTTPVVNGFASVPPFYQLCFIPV

[10] = target: Ribosomal protein S6 kinase beta-1 (Homo sapiens) (UniProt P23443); assay: Inhibition of human P70S6K1 at 1 uM using fluorescently labeled peptide substrate measured after 3 hrs by microfluidic mobility shift assay relative to control; how it was run: as §4
Ribosomal protein S6 kinase beta-1 (Homo sapiens), sequence (P23443 whole entry, looked up): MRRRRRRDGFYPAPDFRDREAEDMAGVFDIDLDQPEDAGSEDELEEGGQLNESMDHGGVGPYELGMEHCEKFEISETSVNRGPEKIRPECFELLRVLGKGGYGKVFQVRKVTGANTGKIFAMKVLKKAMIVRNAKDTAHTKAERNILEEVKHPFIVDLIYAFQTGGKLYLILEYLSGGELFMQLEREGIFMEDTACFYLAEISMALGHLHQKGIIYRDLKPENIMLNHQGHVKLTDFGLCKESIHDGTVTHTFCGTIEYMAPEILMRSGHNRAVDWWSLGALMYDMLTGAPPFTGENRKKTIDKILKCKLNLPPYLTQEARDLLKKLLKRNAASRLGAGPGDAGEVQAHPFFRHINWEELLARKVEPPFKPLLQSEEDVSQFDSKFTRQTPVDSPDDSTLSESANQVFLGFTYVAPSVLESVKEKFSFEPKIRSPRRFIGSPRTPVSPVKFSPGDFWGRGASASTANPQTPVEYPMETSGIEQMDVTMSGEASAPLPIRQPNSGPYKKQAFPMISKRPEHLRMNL

[11] = target: Dual specificity mitogen-activated protein kinase kinase 2 (Homo sapiens) (UniProt P36507); assay: Inhibition of human MEK2 at 1 uM using fluorescently labeled peptide substrate measured after 3 hrs by microfluidic mobility shift assay relative to control; how it was run: as §4
Dual specificity mitogen-activated protein kinase kinase 2 (Homo sapiens), sequence (P36507 whole entry): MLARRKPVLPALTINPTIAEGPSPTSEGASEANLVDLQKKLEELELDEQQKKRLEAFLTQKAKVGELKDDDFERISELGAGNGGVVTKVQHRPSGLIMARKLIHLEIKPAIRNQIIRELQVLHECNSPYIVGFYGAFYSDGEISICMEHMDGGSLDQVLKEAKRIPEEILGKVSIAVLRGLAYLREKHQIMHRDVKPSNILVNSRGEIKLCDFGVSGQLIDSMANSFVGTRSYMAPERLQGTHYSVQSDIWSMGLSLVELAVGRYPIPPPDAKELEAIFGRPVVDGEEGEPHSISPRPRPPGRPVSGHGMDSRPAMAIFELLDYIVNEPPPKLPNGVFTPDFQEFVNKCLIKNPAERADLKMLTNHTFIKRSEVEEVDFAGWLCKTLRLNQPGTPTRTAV

[12] = Toxicity in Swiss mouse assessed as discoloration of kidney at 30 mg/kg, po administered twice daily via gavage for 5 days and measured post last dose; format: organism-based; details: in vivo, 120 h, time 5 day
How it was run: (§5)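 Female Swiss mice (3 treated, 2 controls) were gavaged twice daily for 5 days, with compound in 0.5% CMC and Tween 80. After the last dosing the animals were sacrificed. Liver, kidney, lung, uterus and brain were excised and inspected visually for morphology and color change.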

[13] = Drug level in Swiss mouse uterus at 30 mg/kg, po administered twice daily via gavage for 5 days and measured post last dose by LC-MS/MS analysis; format: ADME, organism-based; details: time 5 day, read-out: Drug uptake
How it was run: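 Female Swiss mice (n=3) given 30 mg/kg in 0.5% CMC/Tween 80 by oral gavage twice daily for 5 days, with two vehicle controls. After sacrifice, liver, kidney, lung, uterus and brain were collected, homogenized in water and solvent-extracted. Drug concentration (ng/g) measured by LC-MS/MS.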

[14] = target: 3-phosphoinositide-dependent protein kinase 1 (Homo sapiens) (UniProt O15530); assay: Inhibition of human PDK1 at 1 uM using fluorescently labeled peptide substrate measured after 3 hrs by microfluidic mobility shift assay relative to control
[15] = Cmax in Swiss mouse at 10 mg/kg, po via gavage by LC-MS/MS analysis; format: ADME, organism-based; set-up: route oral, dose 10 mg/kg; details: in vivo; how it was run: as §2
[16] = Toxicity in Swiss mouse assessed as discoloration of lung at 30 mg/kg, po administered twice daily via gavage for 5 days and measured post last dose; format: organism-based; details: in vivo, 120 h, time 5 day; how it was run: as §5
[17] = Toxicity in Swiss mouse assessed as effect on eyes at 10 mg/kg, po administered twice daily via gavage for 5 days and measuring daily during compound dosing; format: organism-based; details: in vivo, 120 h, time 5 day; how it was run: as §3
[18] = Toxicity in Swiss mouse assessed as morphological changes in liver at 30 mg/kg, po administered twice daily via gavage for 5 days and measured post last dose; format: organism-based; details: in vivo, 120 h, time 5 day; how it was run: as §5
[19] = Toxicity in Swiss mouse assessed as body weight loss at 10 mg/kg, po administered twice daily via gavage for 5 days and measuring daily during compound dosing; format: organism-based; details: in vivo, 120 h, time 5 day; how it was run: as §3
[20] = target: PI3-kinase p110-alpha/p85-alpha (Homo sapiens, UniProt P42336); assay: Inhibition of recombinant human full-length N-terminal His-tagged p110 alpha/p85 alpha expressed in baculovirus expression system using PIP2 as substrate preincubated for 15 mins followed by substrate addition and measured after 60 mins by ADP HiLyte 647 tracer bound ADP2 antibody-Tb conjugate based HTRF assay
How it was run: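 PI3Kα at 150 ng/mL (diluted stock) in 50 mM HEPES pH 7.4, 3 mM MgCl2, 2 mM DTT, 0.05% CHAPS, 50 mM NaCl, 1 mM EGTA. Compound tested over 10–0.001 µM. Final reaction held 50 µM PIP2 and 1 µM ATP. Detection mix added for 1 h, then 665/615 nm ratio read. % inhibition versus concentration fitted by four-parameter nonlinear regression to give IC50.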

## CN(C)C(=O)c1ccc(Oc2nc(-c3cnc(N)s3)nc(N3CCOCC3)n2)cc1
Cytochrome P450 3A4
  IC50: > 10 µM
[1]
  AUC: 32.1 µM·h
[2]
  Activity: Non-Toxic
[3]
  half-life: 2.66 h
[4]
  inhibition: 86%
[5]
  inhibition: -1%
[6]
  inhibition: 42%
[7]
  Tmax: 1.67 h
[8]
  inhibition (INH): Not Active
[9]
  inhibition: 9%
Cytochrome P450 2C19
  IC50: > 10 µM
[10]
  inhibition: -1%
[11]
  inhibition: 1%
[12]
  Activity: Non-Toxic
[13]
  concentration at 120 h: 10 ng/g
[14]
  inhibition: -1%
[15]
  Cmax: 12.6 µM
[16]
  Activity: Non-Toxic
[17]
  Activity: Non-Toxic
[18]
  Activity: Non-Toxic
[19]
  Activity: Non-Toxic
[20]
  IC50: 0.03 µM
